Only some compounds are listed: those with a hit (about 2.3% of all), similar ones and a draw of the others.
TRPC6 inhibitor = mouse TRPC6 channel inhibitors, primary screen, cell-based, HEK293, membrane potential dye. ACh-evoked depolarization; active compounds read low. B-score at 10 µM. 1.1% of 310,000 active. Short transient receptor potential channel 6 (Mus musculus), Q61143;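 active means B-score under library mean minus 3 SD, initial fluorescence not abnormally high, positive integrated signal ratio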;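 further: B-score derived from integrated fluorescence ratio over the kinetic read; more negative B-score means stronger inhibition of depolarization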
TRPC4 PAM = positive allosteric modulators of TRPC4, primary screen, cell-based, mouse TRPC4beta, HEK293 mu-opioid, Fluo-4 calcium. DAMGO EC20, Fluo-4 Ca2+ flux; active compounds read high. Short transient receptor potential channel 4 (Mus musculus), Q9QUQ5. 0.42% of 310,000 active. B-score at 10 µM;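 active means B-score of calcium response area above 5 SD of library B-scores, with initial fluorescence ratio within 5 SD of library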
Target sequence (Q9QUQ5 whole entry, looked up): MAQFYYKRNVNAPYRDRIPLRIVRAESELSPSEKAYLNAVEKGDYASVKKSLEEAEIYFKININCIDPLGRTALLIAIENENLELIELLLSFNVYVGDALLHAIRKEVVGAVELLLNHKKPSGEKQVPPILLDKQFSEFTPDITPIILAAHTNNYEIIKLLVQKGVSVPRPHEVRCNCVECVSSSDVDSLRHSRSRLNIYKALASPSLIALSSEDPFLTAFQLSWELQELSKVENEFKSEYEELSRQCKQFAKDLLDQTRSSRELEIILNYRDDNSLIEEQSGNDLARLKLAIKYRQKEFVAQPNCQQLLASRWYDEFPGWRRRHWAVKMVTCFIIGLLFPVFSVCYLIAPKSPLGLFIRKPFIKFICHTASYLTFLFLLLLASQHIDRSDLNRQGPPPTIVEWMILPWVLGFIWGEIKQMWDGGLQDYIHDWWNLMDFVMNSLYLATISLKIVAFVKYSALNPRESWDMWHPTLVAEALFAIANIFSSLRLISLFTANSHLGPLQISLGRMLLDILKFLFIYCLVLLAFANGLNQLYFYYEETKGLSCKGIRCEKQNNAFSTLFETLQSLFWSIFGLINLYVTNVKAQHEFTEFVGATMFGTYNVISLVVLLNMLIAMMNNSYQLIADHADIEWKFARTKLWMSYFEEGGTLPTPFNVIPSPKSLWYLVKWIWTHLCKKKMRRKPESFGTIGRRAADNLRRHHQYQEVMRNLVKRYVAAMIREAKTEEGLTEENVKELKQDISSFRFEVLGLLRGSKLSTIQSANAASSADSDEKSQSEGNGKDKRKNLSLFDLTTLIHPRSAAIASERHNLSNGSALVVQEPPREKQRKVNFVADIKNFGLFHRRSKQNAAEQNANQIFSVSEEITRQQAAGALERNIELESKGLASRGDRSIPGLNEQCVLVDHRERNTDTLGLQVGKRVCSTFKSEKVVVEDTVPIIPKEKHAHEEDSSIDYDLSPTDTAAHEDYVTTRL
TRPC4 inh = inhibitors of mouse TRPC4 channel, primary screen, Fluo4 calcium, HEK293 TRPC4beta/mu-opioid cells; Short transient receptor potential channel 4 (Mus musculus), Q9QUQ5; DAMGO-evoked Fluo4 calcium flux; active compounds read low; B-score at 10 µM; 0.39% of 300,000 active;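 active means B-score over 3 SD under the library average, no early fluorescence shift, positive overall ratio signal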
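Assay system: HEK293 cells with stable TRPC4beta plus mu-opioid receptor expression. Dosing: single dose. Measured by: Fluo4 Ca2+ flux fluorescence. Also added: DAMGO in two steps, submaximal then maximal. Read-out: B score from integrated Fluo4 fluorescence ratio.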
TRPC6 activator = mouse TRPC6 channel activators, primary screen, cell-based, HEK293, membrane potential dye; HEK293-TRPC6 membrane potential dye fluorescence; active compounds read high; 0.13% of 310,000 active; B-score at 10 µM; Short transient receptor potential channel 6 (Mus musculus), Q61143;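 active means B-score of the integrated fluorescence ratio above library mean plus 3 SD, and starting fluorescence ratio within library mean plus 5 SD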;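 further: higher score means more depolarization so channel activation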
TRPC4 agonist = activators of mouse TRPC4 channel, primary screen, Fluo4 calcium, HEK293 TRPC4beta/mu-opioid cells; B-score at 10 µM; 0.49% of 310,000 active; Short transient receptor potential channel 4 (Mus musculus), Q9QUQ5; Fluo4 calcium fluorescence; active compounds read high;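 active means B-score above 5 SD of library B-scores, and initial fluorescence ratio not above library mean plus 5 SD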;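 further: positive B-score marks a calcium rise read as TRPC4 activation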
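system = HEK293 cells stably co-expressing mouse TRPC4beta and mu-opioid receptor | schedule = Fluo4 dye loading 45 min at room temperature, 110 s recording | measure = B-scored integrated calcium fluorescence ratio | signal = Fluo4 calcium-sensitive dye fluorescence, kinetic, 1 Hz baseline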
TRPC4 spec 2 = mouse TRPC4 off-target activity of TRPC6 inhibitors, second screen; AID 2776; HEK293 TRPC4/MOR, membrane potential dye fluorescence; channel activated by saturating DAMGO dose; 42% of 920 active; inhibition, % at 10 µM; shares compounds with TRPC6 inhibitor;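 active means compounds whose fluorescence signal differed from control wells by over 3 SD, either direction, in both duplicate plates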
TRPC4 spec = mouse TRPC4 modulation by TRPC6 hits, confirmation, selectivity assay for TRPC6 inhibitor project, cell-based, HEK293 TRPC4/mu-opioid, membrane potential dye; shares compounds with TRPC6 inhibitor; membrane potential fluorescence; activity change, negative = inhibition, % at 10 µM; 61% of 920 active; AID 2777, 2010;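 active means rise or fall in signal beyond 3 SD of buffer-only wells in both replicate plates, either sign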;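 further: integrated kinetic ratio of fluorescence range over baseline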
HEK293 MPD ctr 2-1 = nonspecific membrane potential effects, parental HEK293, confirmation, counter-screen for TRPC6 inhibitor project, cell-based, second counter screen; shares compounds with TRPC6 inhibitor; parental HEK293 membrane potential dye fluorescence; maximal acetylcholine challenge after compound addition; signal change vs control, % at 10 µM; 31% of 920 active; AID 2779, 2010;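 active means membrane potential signal moving either way by over 3 SD of the maximum-effect control, in both duplicate plates, meaning non-specific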
HEK293 MPD ctr-1 = membrane potential modulation in parental HEK293, confirmation, counter-screen for TRPC6 inhibitor project, cell-based; membrane potential signal change, % at 10 µM; parental HEK293 membrane potential dye fluorescence; 60% of 920 active; shares compounds with TRPC6 inhibitor;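 active means membrane potential signal shifting up or down by more than 3 SD of buffer-only wells, on both duplicate plates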
HEK293 MPD ctr-2 = parental HEK293 membrane potential modulation, confirmation, counter-screen for TRPC6 modulator project, cell-based | AID 488924, 2010 | membrane potential signal change, % at 10 µM | shares compounds with TRPC6 inhibitor | 51% of 2,400 active | membrane potential dye fluorescence;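 active means membrane potential signal moves up or down beyond 5 SD from buffer-only wells, on both duplicate plates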
HEK293 MPD ctr 2-2 = second counter-screen for TRPC6 modulators: effect in parental HEK293 cells | inhibition, % at 10 µM | membrane potential dye fluorescence; after compound, maximal acetylcholine stimulation | AID 488926 | shares compounds with TRPC6 inhibitor | 14% of 2,400 active;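 active means membrane potential signal drops by more than 5 SD from the mean control signal, in both duplicate plates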
TRPC4/MOR mod = TRPC4 modulation by TRPC6 hit compounds, confirmation, selectivity assay for TRPC6 modulator project, cell-based, HEK293 TRPC4/mu-opioid, membrane potential dye, mouse; percent change from control (negative = decrease, positive = increase), % at 10 µM; 69% of 2,400 active; membrane potential fluorescence; shares compounds with TRPC6 inhibitor;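 active means membrane potential signal moved up or down beyond 5 SD of buffer control wells, in both duplicate plates, actives on both sides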
TRPC4/MOR inh 2 = mouse TRPC4 off-target activity of TRPC6 modulators, second screen; 55% of 2,400 active; HEK293 TRPC4/mu-opioid, membrane potential dye fluorescence; stimulated with maximal-effect DAMGO; inhibition, % at 10 µM; AID 488928; shares compounds with TRPC6 inhibitor;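 active means drop in membrane potential signal beyond 5 SD of the control wells in both duplicate plates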;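 further: TRPC4 counter screen for TRPC6 hits run under conditions tuned for TRPC6 not TRPC4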
TRPC6 inh conf = mouse TRPC6 channel inhibitors, confirmation, HEK293 cells, membrane potential dye, duplicate | shares compounds with TRPC6 inhibitor | ACh-evoked depolarization | inhibition, % at 10 µM | 43% of 3,300 active;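 active means fluorescence ratio falls more than 5 SD below the full-stimulation control mean, in both duplicate runs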;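 further: integrated fluorescence ratio of peak minus minimum over baseline after agonist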
TRPC6 act conf = mouse TRPC6 channel activators, confirmation, HEK293 cells, membrane potential dye, duplicate. shares compounds with TRPC6 inhibitor. HEK293-TRPC6 membrane potential dye fluorescence, FDSS. activation, % at 10 µM. 11% of 2,800 active. AID 488961, 2010;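 active means ratio signal rise beyond 5 SD above unstimulated control wells' mean, seen in both duplicate runs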
Each line names hits and unclear results; the compound was inactive in the other large screens (follow-up assays come after a bar, where shown).

Cc1ccc(Nc2nc(N3CCOCC3)c3ccccc3n2)cc1	TRPC6 inhibitor -5.26 | HEK293 MPD ctr-2 inactive | HEK293 MPD ctr 2-2 inactive | TRPC4/MOR mod -21.5% | TRPC4/MOR inh 2 55.0% | TRPC6 inh conf inactive | TRPC6 act conf inactive
O=C(C[n+]1cc(-c2ccc(F)cc2)n2c1CCC2)N1c2ccccc2Sc2ccccc21	TRPC6 inhibitor -7.9 | HEK293 MPD ctr-2 inactive | HEK293 MPD ctr 2-2 inactive | TRPC4/MOR mod inactive | TRPC4/MOR inh 2 inactive | TRPC6 inh conf 70% | TRPC6 act conf inactive
O=C1NC2(CCCCCC2)C(=O)N1Cc1cccc([N+](=O)[O-])c1	none
COc1cccc(-c2cccc(NC(=O)C3CCN(Cc4ccon4)CC3)c2)c1	none
CC(=O)NCCc1nc2ccccc2n1CCc1ccccc1	none
CC(C)(C)OC(=O)NC1CC2CCCC(C1)N2Cc1ccccc1 (stereo not drawn)	TRPC6 inhibitor -5.6 | HEK293 MPD ctr-2 inactive | HEK293 MPD ctr 2-2 88% | TRPC4/MOR mod 14% | TRPC4/MOR inh 2 29% | TRPC6 inh conf 74%
CSc1nc2ccc(NC(=O)c3ccc(=O)n(C)n3)cc2s1	TRPC6 inhibitor -5.1 | HEK293 MPD ctr-2 inactive | HEK293 MPD ctr 2-2 inactive | TRPC4/MOR mod inactive | TRPC4/MOR inh 2 inactive | TRPC6 inh conf inactive | TRPC6 act conf inactive
CCOC(=O)c1ccc2ncc(C(=O)OCC)c(Nc3ccc(N4CCOCC4)cc3)c2c1	TRPC6 inhibitor -9.7 | HEK293 MPD ctr-2 -186% | HEK293 MPD ctr 2-2 inactive | TRPC4/MOR mod -46% | TRPC4/MOR inh 2 42% | TRPC6 inh conf inactive | TRPC6 act conf inactive

Screening data (PubChem BioAssay)
